{
  "source": "ChEMBL document CHEMBL6182829",
  "about": "“Developing peptide-based fusion inhibitors as an antiviral strategy utilizing coronin 1 as a template” (RSC Med Chem, 2025)",
  "key": {"Influenza A virus H3N2 [1]": {"test_system": "Influenza A virus H3N2", "test": "Antiviral activity against Influenza A virus X-31 (H3N2) infected in MDCK cells assessed as inhibition of viral infection preincubated for 48 hrs followed by viral infection for 45 mins by MTT assay", "assay_type": "functional, organism-based", "settings": "X-31, MDCK", "in_short": "(§1)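 A549 or MDCK cells seeded 1.5 × 10^4 per well, grown 24 h. Virus premixed with two-fold serial peptide dilutions in serum-free medium with trypsin (2.5 μg ml-1). Cells infected 45 min at 37 °C, washed, then kept 48 h in medium with 0.1% FBS, 0.3% BSA and trypsin. MTT 4 h, absorbance 570 nm. CPE inhibition normalised to cell and virus controls, dose-response fit for EC50; at least 3 sets.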"}, "Lipid bilayer [2]": {"test_system": "Lipid bilayer", "test": "Disruption of interfacial region in DOPC/DOPE/DOPG/CH (40/30/10/20 mol%) small unilamellar vesicles at 2 to 10 uM by TMA-DPH based fluorescence anisotropy", "settings": "dose 2-10 µM", "in_short": "(§2)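 TMA-DPH steady-state anisotropy in SUVs (200 μM total lipid) across a range of peptide concentrations. Excitation 360 nm, emission 428 nm, 5 nm slits. Buffer 10 mM TES, 100 mM NaCl, 1 mM CaCl2, 1 mM EDTA, pH 7.4, 37 °C. Anisotropy from polarised intensities with G-factor correction; mean ± S.E. of at least three measurements.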"}, "Lipid bilayer [3]": {"test_system": "Lipid bilayer", "test": "Reduction of apparent rotational correlation time in DOPC/DOPE/DOPG (60/30/10 mol%) small unilamellar vesicles at 2 to 10 uM by TMA-DPH anisotropy analysis", "settings": "dose 2-10 µM", "in_short": "(§3)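 Apparent rotational correlation time of TMA-DPH from the Perrin equation, combining steady-state anisotropy and mean lifetime with r0 = 0.4. SUVs at 200 μM lipid with varying peptide, in TES/NaCl/CaCl2/EDTA buffer pH 7.4 at 37 °C; at least three measurements.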"}, "Lipid bilayer [4]": {"test_system": "Lipid bilayer", "test": "Inhibition of PEG-induced DOPC/DOPE/DOPG/CH (50/30/10/10 mol%) small unilamellar vesicles assessed as content mixing at 1:100 compound: lipid concentration preincubated for 10 mins followed by PEG addition by fluorescence based analysis relative to control", "in_short": "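Content mixing by Tb3+/DPA complex fluorescence. Vesicles loaded with 8 mM TbCl3 or 80 mM DPA, external probe removed by gel filtration. Mixed 1:1 at 200 μM lipid; peptide 2 μM added 10 min before 6% (w/v) PEG, 37 °C. Normalised to co-encapsulated and detergent-treated samples.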"}, "Influenza A virus H3N2 [5]": {"test_system": "Influenza A virus H3N2", "test": "Antiviral activity against Influenza A virus X-31 (H3N2) infected in human A549 cells assessed as inhibition of viral infection preincubated for 48 hrs followed by viral infection for 45 mins by MTT assay", "assay_type": "functional, organism-based", "settings": "X-31, A549", "in_short": "as §1"}, "Influenza A virus H3N2 [6]": {"test_system": "Influenza A virus H3N2", "test": "Antiviral activity against Influenza A virus X-31 (H3N2) infected in human A549 cells assessed as reduction in viral M1 protein expression level incubated for 48 hrs post infection by Western blot analysis", "assay_type": "functional, organism-based", "in_short": "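Cells seeded at 0.25 × 10^6 per well and co-infected with virus–peptide mixtures as in the CPE assay. Lysed in RIPA with protease inhibitor 48 h post-infection, protein by BCA. Run on 12% SDS-PAGE, transferred to PVDF, blocked in 3% milk. Probed with anti-M1 (1:1000) and HRP anti-mouse IgG (1:10 000); β-actin as loading control after stripping.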"}, "Lipid bilayer [7]": {"test_system": "Lipid bilayer", "test": "Reduction of apparent rotational correlation time in DOPC/DOPE/DOPG/CH (50/30/10/10 mol%) small unilamellar vesicles at 2 to 10 uM by TMA-DPH anisotropy analysis", "settings": "dose 2-10 µM", "in_short": "as §3"}, "Lipid bilayer [8]": {"test_system": "Lipid bilayer", "test": "Inhibition of PEG-induced DOPC/DOPE/DOPG/CH (50/30/10/10 mol%) small unilamellar vesicles assessed as content leakage at 1:100 compound: lipid concentration preincubated for 10 mins followed by PEG addition by fluorescence based analysis relative to control", "in_short": "(§4)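 Leakage read as loss of fluorescence from vesicles co-encapsulating 8 mM TbCl3 and 80 mM DPA, external probe removed. Lipid 200 μM; peptide 2 μM added 10 min before 6% (w/v) PEG at 37 °C. 100% leakage set with 0.1% (w/v) Triton X-100.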"}, "Lipid bilayer [9]": {"test_system": "Lipid bilayer", "test": "Binding affinity to DOPC/DOPE/DOPG/CH (50/30/10/10 mol%) small unilamellar vesicles assessed as membrane organization and dynamic by measuring increase in fluorescence intensity at 1:100 compound: lipid concentration by tryptophan fluorescence based spectrofluorometric analysis", "in_short": "(§5)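 Tryptophan fluorescence spectra of the peptide recorded in buffer and with SUVs. Lipid:peptide 100:1, total lipid 200 μM, in 10 mM TES, 100 mM NaCl, 1 mM CaCl2, 1 mM EDTA, pH 7.4. At least three independent measurements averaged.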"}, "Lipid bilayer [10]": {"test_system": "Lipid bilayer", "test": "Disruption of interfacial region in DOPC/DOPE/DOPG/CH (50/30/10/10 mol%) small unilamellar vesicles at 2 to 10 uM by TMA-DPH based fluorescence anisotropy", "settings": "dose 2-10 µM", "in_short": "as §2"}, "Influenza A virus H3N2 [11]": {"test_system": "Influenza A virus H3N2", "test": "Antiviral activity against Influenza A virus X-31 (H3N2) infected in human A549 cells assessed as inhibition of viral infection incubated for 48 hrs post infection by hemagglutination assay (reference value: 4 No unit)", "assay_type": "functional"}, "Lipid bilayer [12]": {"test_system": "Lipid bilayer", "test": "Inhibition of PEG-induced DOPC/DOPE/DOPG/CH (40/30/10/20 mol%) small unilamellar vesicles assessed as content leakage at 1:100 compound: lipid concentration preincubated for 10 mins followed by PEG addition by fluorescence based analysis (reference value: 11.1 +/- 0.4 %)", "in_short": "as §4"}, "Lipid bilayer [13]": {"test_system": "Lipid bilayer", "test": "Inhibition of PEG-induced DOPC/DOPE/DOPG/CH (50/30/10/10 mol%) small unilamellar vesicles assessed as lipid mixing at 1:100 compound: lipid concentration preincubated for 10 mins followed by PEG addition by spectrofluorometric analysis (reference value: 67.8 +/- 2.7 %)", "in_short": "(§6)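 Lipid mixing followed as FRET dilution. Vesicles carrying 0.8 mol% NBD-PE and Rh-PE mixed 1:9 with probe-free vesicles at 200 μM lipid. Peptide 2 μM added 10 min before 6% (w/v) PEG at 37 °C. NBD donor intensity rise recorded over time; TX-100 defines complete mixing.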"}, "Lipid bilayer [14]": {"test_system": "Lipid bilayer", "test": "Binding affinity to DOPC/DOPE/DOPG (60/30/10 mol%) small unilamellar vesicles assessed as membrane organization and dynamic by measuring increase in fluorescence intensity at 1:100 compound: lipid concentration by tryptophan fluorescence based spectrofluorometric analysis", "in_short": "as §5"}, "Lipid bilayer [15]": {"test_system": "Lipid bilayer", "test": "Inhibition of interfacial polarity in DOPC/DOPE/DOPG (60/30/10 mol%) small unilamellar vesicles assessed as decrease in interfacial polarity at 2 to 10 uM by TMA-DPH fluorescence analysis", "settings": "dose 2-10 µM", "in_short": "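Interfacial polarity from TMA-DPH mean fluorescence lifetime in SUVs across peptide concentrations. TCSPC with 340 nm pulsed LED excitation, Ludox for IRF, 10 000 peak counts. Multi-exponential fits with χ2 ≤ 1.2; intensity-averaged lifetime. Run at 37 °C, pH 7.4 TES buffer, 200 μM lipid.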"}, "Lipid bilayer [16]": {"test_system": "Lipid bilayer", "test": "Inhibition of PEG-induced DOPC/DOPE/DOPG/CH (40/30/10/20 mol%) small unilamellar vesicles assessed as increase in lipid mixing at 1:100 compound: lipid concentration preincubated for 10 mins followed by PEG addition by spectrofluorometric analysis relative to control", "in_short": "as §6"}},
  "note": "The source made the active and inactive calls. No cut-off for these calls is given here. Where a SMILES comes first, the peptide text is derived from it.",
  "data": [
    {"smiles": "CC[C@H](C)[C@H](NC(=O)[C@H](CC(C)C)NC(=O)[C@H](C)NC(=O)[C@@H](NC(=O)[C@H](Cc1ccccc1)NC(=O)[C@H](CCCCN)NC(=O)[C@@H]1CCCN1C(=O)[C@H](CC(N)=O)NC(=O)[C@@H](NC(=O)[C@H](C)NC(=O)[C@H](CS)NC(=O)[C@H](Cc1ccccc1)NC(=O)CNC(=O)[C@H](CO)NC(=O)[C@H](CC(=O)O)NC(=O)[C@H](Cc1c[nH]c2ccccc12)NC(=O)[C@@H](NC(=O)[C@@H](N)[C@@H](C)O)[C@@H](C)O)C(C)C)C(C)C)C(=O)N[C@@H](CS)C(=O)N[C@@H](CC(=O)O)C(=O)N[C@@H](Cc1c[nH]c2ccccc12)C(=O)N[C@@H](CO)C(=O)NCC(=O)O", "note": "(H-TTWDSGFCAVNPKFVALICDWSG-OH)", "values": [
      {"measurement": "EC50", "setting": "Influenza A virus H3N2 [1]", "value": "~21.6", "unit": "µM"},
      {"measurement": "Activity", "setting": "Lipid bilayer [2]", "value": "Active; Less Stiff In Membranes"},
      {"measurement": "Activity", "setting": "Lipid bilayer [3]", "value": "Active"},
      {"measurement": "inhibition", "setting": "Lipid bilayer [4]", "value": 30, "unit": "%"},
      {"measurement": "EC50", "setting": "Influenza A virus H3N2 [5]", "value": "~20.4", "unit": "µM"},
      {"measurement": "Activity", "setting": "Influenza A virus H3N2 [6]", "value": "Dose-dependent-effect"},
      {"measurement": "Activity", "setting": "Lipid bilayer [7]", "value": "Active"},
      {"measurement": "inhibition", "setting": "Lipid bilayer [8]", "value": 40, "unit": "%"},
      {"measurement": "Activity", "setting": "Lipid bilayer [9]", "value": "Active"},
      {"measurement": "Activity", "setting": "Lipid bilayer [10]", "value": "Active"},
      {"measurement": "Activity", "setting": "Influenza A virus H3N2 [11]", "value": 0},
      {"measurement": "inhibition", "setting": "Lipid bilayer [12]", "value": 14.4, "unit": "%"},
      {"measurement": "inhibition", "setting": "Lipid bilayer [13]", "value": 72.1, "unit": "%"},
      {"measurement": "Activity", "setting": "Lipid bilayer [14]", "value": "Active"},
      {"measurement": "inhibition", "setting": "Lipid bilayer [15]", "value": "Active; Partial Reduction Is Observed"},
      {"measurement": "inhibition", "setting": "Lipid bilayer [16]", "value": 8, "unit": "%"}
    ]}
  ]
}
